# Only some compounds are listed: those with a hit (about 2% of all), similar ones and a draw of the others.
# CXCR6 block – CXCR6 (human) receptor inhibition | CHO-K1 PathHunter CXCR6 beta-arrestin, luminescence | 360,000 compounds, 0.36% hits | O00574 | inhibition, % at 20 µM; in the data active = inhibition above about 34%, passing the limit was not always enough;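 also: antagonist mode with CXCL16 agonist at 10 nM final; 0% = 10 nM CXCL16 with DMSO and 100% = unstimulated wells without agonist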
# EBI2 block – antagonists of human EBI2 receptor. P32249. EBI2 beta-arrestin recruitment, luminescence, 7a,25-OHC stimulated. inhibition, % at 5 µM. 360,000 compounds, 0.81% hits; in the data active = inhibition above about 38%;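 also: enzyme fragment complementation signal reports receptor beta-arrestin coupling in cells; 0% = agonist plus DMSO wells and 100% = wells without agonist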
# APJ agonist – activates the human apelin receptor APJ; CHO-K1 APJ PathHunter beta-arrestin, luminescence; 0% DMSO wells, 100% apelin; activation, % at 20 µM; AID 2520; P35414; 330,000 compounds, 0.11% hits;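 active = activation more than six SD over the plate average, tested at 20 µM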;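 also: 0% = DMSO alone and 100% = apelin-13 at 10 nM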
# Target sequence (P35414 whole entry, looked up): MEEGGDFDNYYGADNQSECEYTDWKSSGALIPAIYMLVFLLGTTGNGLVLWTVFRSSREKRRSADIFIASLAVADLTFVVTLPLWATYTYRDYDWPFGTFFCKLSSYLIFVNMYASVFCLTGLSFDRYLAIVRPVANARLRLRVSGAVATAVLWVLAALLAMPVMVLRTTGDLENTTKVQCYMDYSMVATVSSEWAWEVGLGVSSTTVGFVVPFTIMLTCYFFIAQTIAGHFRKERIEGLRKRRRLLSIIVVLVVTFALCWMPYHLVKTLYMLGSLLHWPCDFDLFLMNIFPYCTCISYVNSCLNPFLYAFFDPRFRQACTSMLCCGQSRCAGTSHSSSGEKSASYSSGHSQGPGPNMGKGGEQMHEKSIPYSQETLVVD
#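 Assay system: CHO-K1 cells stably expressing ProLink-tagged human APJ and arrestin–beta-gal acceptor. Compound dosing: 20 µM single point, 1% DMSO. Times: 16-18 h seeding, 90 min dark compound exposure, 60 min detection. Detection: beta-gal luminescence. Evaluation: APJ–arrestin association signal. Controls: negative DMSO alone, positive Apelin-13 at 10 nM.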
# FXN GAA850 act – increases GAA850 frataxin promoter reporter activity. HEK293 lucGAA850 FXN promoter luciferase reporter, 24 h; percent of 10 µM SAHA response. activation, % at 6 µM. 360,000 compounds, 0.56% hits;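 active = activation above the average of all compounds screened plus 3 SD, cutoff fixed separately per campaign, cut at about 7.5% in these data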;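 also: 0% = DMSO wells and 100% = 10 µM SAHA wells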
# APJ antagonist – antagonists of human APJ apelin receptor; P35414; CHO-K1 APJ beta-arrestin complementation, luminescence; inhibition, % at 20 µM; 330,000 compounds, 0.32% hits; AID 2521;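 active = inhibition above about 40% at 20 µM, limit read from the data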;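 also: cells challenged with 10 nM apelin-13 agonist together with compound; plate controls were apelin-13 plus DMSO wells for no effect and DMSO wells lacking apelin-13 for full effect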
# CCR6 antag – blocks CCL20-driven beta-arrestin recruitment at human CCR6. P51684. inhibition, % at 20 µM. CHO-K1 CCR6 PathHunter beta-arrestin, luminescence, CCL20-stimulated. 340,000 compounds, 0.49% hits;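 active = compounds whose inhibition of the agonist-driven luminescence signal at 20 µM reaches about 50%, limit read from the data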;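 also: cells stimulated with CCL20 at 14 nM final; plate controls were DMSO with CCL20 for no effect and DMSO without agonist for full effect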
# EBI2 conf – EBI2 (human) antagonism, single concentration confirmation | inhibition, % at 5 µM | shares compounds with EBI2 block | 2,400 compounds, 29% hits | EBI2 beta-arrestin luminescence, 7a,25-OHC antagonism;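 active = inhibition of at least 50%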
# EBI2 ag – activates EBI2, counter-screen for EBI2 antagonists | activation, % at 5 µM | AID 652000 | EBI2-expressing cells, agonist mode, luminescence, 60 min; 0% vehicle, 100% 7α,25-dihydroxycholesterol control | shares compounds with EBI2 block | 2,400 tested, under 10 active;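 active = activation of at least 50%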
# bGal counter – beta-galactosidase inhibition counter-screen; purified beta-galactosidase, luminescent Galacton Star, 15 min; inhibition, % at 5 µM; 2,400 compounds, 1% hits; shares compounds with EBI2 block;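 active = replicate-average signal at least 3 plate SD below neutral wells, shown as high inhibition, flagging enzyme-inhibiting false positives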;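 also: 0% = DMSO wells with enzyme and 100% = wells lacking enzyme; higher means stronger loss of beta-gal luminescence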
# Numbers without * were called inactive; / = no result given; ! = not active in a repeat.
SMILES,CXCR6 block,EBI2 block,APJ agonist,FXN GAA850 act,APJ antagonist,CCR6 antag,EBI2 conf,EBI2 ag,bGal counter
Cc1ccc2oc(=O)c3cnn(CC(=O)N(CCC(C)C)Cc4ccco4)c3c2c1,3,86*,3,0,3,6,76*,2,-2
CCCOc1ccc(/C=C/C(=O)N2CCN(c3ccccn3)CC2)cc1,-2,46*,-4,-2,3,2,40,1,-1
O=C1CCN(Cc2ccccc2)C=C1c1ccc(Br)cc1,-8,84*,0,3,7,22,67*,-1,-6
O=C(/C=C/c1ccc(S(=O)(=O)N2CCOCC2)cc1)NCc1ccccc1F,4,7,-2,4,-24,18,/,/,/
CSCCC(NS(=O)(=O)c1cccc(C(F)(F)F)c1)C(=O)Nc1ccccc1N1CCCC1 (centres undefined),4,18,-2,3,12,14,/,/,/
CCOc1ccc(NC(=O)c2cc3ccccc3cc2O)cc1,-23,6,2,7,-44,-3,/,/,/
CN(C(=O)c1cccc(NC(=O)Cc2ccc(NC(=O)C3CCN(S(=O)(=O)c4cccc([N+](=O)[O-])c4)CC3)cc2)c1)C1CCC1,-5,77*,/,2,/,9,14,-2,-4
Cc1ccc(NNC(=S)Nc2ccc(C(C)C)cc2)c(C)c1,19,70*,-5,4,30,42,62*,-1,-8
COc1ccc(C(=O)NC(=S)Nc2ccccc2[N+](=O)[O-])cc1OC,1,-1,-1,1,-4,18,/,/,/
CCCNC(=O)Cn1c(=O)/c(=C/c2ccc(-c3ccc([N+](=O)[O-])cc3)o2)s/c1=C\C(=O)C(C)(C)C,4,-6,/,0,/,1,/,/,/
CCCCNc1c(-c2ccc(SC3CCCCC3)c(OC)c2)nc2ccc(C)cn12,-1,52*,-1,-1,6,14,55*!,3,3
COc1ccc(-c2cc3cc(F)ccc3cn2)cc1,-2,-4,-1,3,-6,-4,/,/,/
COCCNC(=O)c1ccc(N2CC3CC(C2)c2cccc(=O)n2C3)c(NC(=O)c2ccc(C(C)(C)C)cc2)c1 (centres undefined),-4,-3,/,-1,/,/,/,/,/
CC(=O)c1ccc(NC(=O)/C=C/c2ccc(C)cc2)cc1,1,54*,2,1,-15,1,30,2,3
CC1Cc2ccccc2N1C(=O)COC(=O)c1ccc(Cl)c(S(=O)(=O)N2CCOCC2)c1 (centres undefined),-10,8,-4,1,8,13,/,/,/
O=C(NCc1ccc(F)cc1)C1CCN(S(=O)(=O)c2cccnc2)CC1,-7,11,1,2,4,13,/,/,/
COc1ccc2oc(C(=O)N3CCN(C/C=C/c4ccccc4)CC3)c(C)c2c1,5,46*,3,2,3,6,30,0,-11
COc1cccc(C(=O)NCC2CCCN(C(=O)Cc3cccc(C)c3)C2)c1OC (centres undefined),-9,-3,/,-3,/,/,/,/,/
COc1ccc(-n2c(SCC(=O)NNC(=O)c3ccc(C)cc3)nnc2-c2ccncc2)cc1,-9,55*,-2,1,5,-1,30,2,3
Cc1[nH]c(-c2ccc(F)cc2)cc1C(=O)N1CCN(c2ccccc2)CC1,-12,86*,3,-1,19,1,63*,-1,-21
Cc1nc(N2CCN(Cc3ccc4c(c3)OCO4)CC2)c2cc(-c3ccccc3)sc2n1,12,38*,-4,2,-11,14,13,1,5
CCCCn1nnnc1C(c1ccnc2ccccc12)N1CCN(C/C=C/c2ccccc2)CC1 (centres undefined),9,27,/,/,/,/,/,/,/
COC(=O)c1c(NC(=O)CN2C(=O)c3ccccc3C2=O)sc(Cc2ccc3c(c2)OCO3)c1C,6,63*,0,-2,2,-8,33,0,-12

# From PubChem BioAssay
